SMILES strings stand for the structures. pEC50: −log10 of the molar value. Bounds are passed on as bounds.

Data set [1] has as its system Trypanosoma brucei. The experiment in a line: Antitrypanosomal activity against blood stream form of Trypanosoma brucei after 69 hrs by resazurin-based fluorescence assay. It is filed as functional, organism-based. The method in brief: (§1)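 96-well HTS whole-cell assay against bloodstream-form T. brucei and human MRC5 cells. EC50 values are the arithmetic mean of independent determinations, with SD and number of repeats. Species selectivity is EC50 (MRC5)/EC50 (T. brucei).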
For orientation: Alamar Blue is a resazurin reagent that responds to reducing activity.

Data set [2] deals with MRC5. The experiment in a line: Cytotoxicity against human MRC5 cells after 3 days by resazurin-based fluorescence assay. The class given is cell-based. The following applies: MRC5, 72 h. The method in brief:
as §1

Data set [3] is described as follows: Selectivity ratio of EC50 for human MRC5 cells to EC50 for blood stream form of Trypanosoma brucei. The class given is ADME, cell-based. Particulars: read-out: Ratio EC50. The gist of the method:
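Ratio of EC50 in human MRC5 cells over EC50 in bloodstream-form T. brucei, both from 96-well HTS whole-cell assays. Each EC50 is the arithmetic mean of independent determinations, reported with SD and number of repeats.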

Usually pEC50 stands for the negative decadic logarithm of the EC50, by convention in mol/L. Low values mean a large EC50, high ones a small EC50. Take `O=C1C=CC(O)(c2nc3ccccc3s2)C=C1`: the negative logarithm of the EC50 (pEC50) in data set [1] is 7.11; in data set [2], 6.74. The selectivity ratio in data set [3] turned out to be 2.

Take `COc1ccc(Cn2cc(C3(O)C=CC(=O)C=C3)nn2)cc1`: the selectivity ratio in data set [3] worked out at 3.

For `Nc1nc(N)nc(-n2cc(C3(O)C=CC(=O)C=C3)nn2)n1`, the negative-log EC50 (pEC50) in data set [2] is < 4.30. The selectivity ratio in data set [3] was > 8.

As for `O=C1C=CC(O)(c2cc3ccccc3n2S(=O)(=O)c2ccccc2)C=C1`, the negative logarithm of the EC50 (pEC50) in data set [1] is 7.28; in data set [2] it was 6.96. Further, the selectivity ratio in data set [3] came to 2.

For `CC(=O)OC[C@H]1O[C@@H](n2cc(C3(O)C=CC(=O)C=C3)nn2)[C@H](OC(C)=O)[C@@H](OC(C)=O)[C@H]1OC(C)=O`, the selectivity ratio in data set [3] was > 5.

`O=C1C=CC(O)(c2cn(-c3ccc4ncsc4c3)nn2)C=C1`: in data set [3], the selectivity ratio came to 3.

Turning to `Cc1ccc(S(=O)(=O)n2c(C3(O)C=CC(=O)C=C3)cc3ccncc32)cc1`, the selectivity ratio in data set [3] is 2.

On to `CC(=O)NCCc1ccc(S(=O)(=O)n2c(C3(O)C=CC(=O)C=C3)cc3ccccc32)cc1`, for which, in data set [3], the selectivity ratio was 3.

In the case of `O=C1C=CC(O)(c2ccccc2)C=C1`, the pEC50 in data set [1] is 6.12; in data set [2], 5.77. Besides, the selectivity ratio in data set [3] was determined as 2.

For the compound `O=C1C=CC(O)(C#Cc2ccc(CC(=O)Nc3ccccc3)cc2)C=C1`, the selectivity ratio in data set [3] was 0.3.

For `Nc1nc(N)nc(NCCCNC(=O)CCc2ccc(S(=O)(=O)n3c(C4(O)C=CC(=O)C=C4)cc4ccccc43)cc2)n1`, the selectivity ratio in data set [3] came out at 5.6.

With `O=C1C=CC(O)(c2cc3ccccc3n2S(=O)(=O)c2ccc(CCC(=O)N3CCOCC3)cc2)C=C1`, the selectivity ratio in data set [3] was 2.

Regarding `O=C1C=CC(O)(c2cc3ccccc3n2S(=O)(=O)c2ccc(CCC(=O)O)cc2)C=C1`, the selectivity ratio in data set [3] was found to be 4.5.

For `O=C1C=CC(O)(c2nc3ccccc3s2)C(Cl)=C1` (configuration not stated), in data set [3], the selectivity ratio was 1.

In the case of `O=C1C=CC(O)(c2cc3cnccc3n2S(=O)(=O)c2ccccc2)C=C1`, the selectivity ratio in data set [3] was 2.

In the case of `COc1ccc(-n2cc(C3(O)C=CC(=O)C=C3)nn2)cc1`, the pEC50 in data set [1] was 6.89; in data set [2], 6.51. In data set [3], the selectivity ratio was 2.

With `CN1CCN(CCCc2ccc(S(=O)(=O)n3c(C4(O)C=CC(=O)C=C4)cc4ccccc43)cc2)CC1`, in data set [3], the selectivity ratio worked out at 3.

Take `O=C1C=CC(O)(c2cc3ccccc3n2S(=O)(=O)c2ccc(CCCO)cc2)C=C1`: the selectivity ratio in data set [3] is 2.

On to `O=C1C=CC(O)(c2cn(CCC(=O)Nc3ccccc3)nn2)C=C1`, for which the selectivity ratio in data set [3] is 7.

Consider `C#CC1(O)C=CC(=O)C=C1`, for which the selectivity ratio in data set [3] came to 1.

As to `O=C1C=CC(O)(c2cc3ccc(F)cc3n2S(=O)(=O)c2ccccc2)C=C1`, the negative-log EC50 (pEC50) in data set [1] was 7.00; in data set [2], 6.77. Further, in data set [3], the selectivity ratio stood at 2.

Take `Oc1ccc(-c2nc3ccccc3s2)cc1`: the negative-log EC50 (pEC50) in data set [1] and in data set [2] was < 4.30 throughout.

Take `COC(=O)CCc1ccc(S(=O)(=O)n2c(C3(O)C=CC(=O)C=C3)cc3ccccc32)cc1`: the selectivity ratio in data set [3] worked out at 2.

As for `CCOC(=O)Nc1ccc(S(=O)(=O)n2c(C3(O)C=CC(=O)C=C3)cc3ccccc32)cc1`, the selectivity ratio in data set [3] came out at 2.

As to `N=C(N)c1ccc(-n2cc(C3(O)C=CC(=O)C=C3)nn2)cc1`, the pEC50 in data set [2] is < 4.30. Further, the selectivity ratio in data set [3] is > 5.

On to `Nc1nc(N)nc(NCCCOC(=O)CCc2ccc(S(=O)(=O)n3c(C4(O)C=CC(=O)C=C4)cc4ccccc43)cc2)n1`, for which the selectivity ratio in data set [3] was 2.7.

`CS(=O)(=O)c1ccc(S(=O)(=O)n2c(C3(O)C=CC(=O)C=C3)cc3ccccc32)cc1`: the selectivity ratio in data set [3] was 2.

As to `CN1CCN(C(=O)CCc2ccc(S(=O)(=O)n3c(C4(O)C=CC(=O)C=C4)cc4ccccc43)cc2)CC1`, in data set [3], the selectivity ratio is 3.

Turning to `O=C1C=CC(O)(c2cc3ccccc3n2S(=O)(=O)c2ccc(CCCN3CCOCC3)cc2)C=C1`, the selectivity ratio in data set [3] was found to be 3.

These data come from ChEMBL document CHEMBL1944638, “Quinol derivatives as potential trypanocidal agents” (Bioorg Med Chem, 2012).
